Experiment [1] concerns the target Acetylcholinesterase (Anopheles gambiae, UniProt Q869C3, G122S). The experiment in a line: Inhibition of recombinant full length Anopheles gambiae AChE1 G122S mutant expressed in baculovirus-infected Sf9 insect cells using acetylthiocholine iodide as substrate measured over 60 secs by Ellman's method. (DTNB colorimetry detects thiols as they appear.)
For experiment [2], the target named is Acetylcholinesterase (Anopheles gambiae, UniProt Q869C3). The experiment in a line: Inhibition of recombinant full length Anopheles gambiae AChE1 expressed in baculovirus-infected Sf9 insect cells using acetylthiocholine iodide as substrate measured over 60 secs by Ellman's method.
For experiment [3], the target named is Acetylcholinesterase (Homo sapiens, UniProt P22303). Kind of experiment: Inhibition of recombinant human AChE expressed in HEK293F cells using acetylthiocholine iodide as substrate measured over 60 secs by Ellman's method. On the set-up: species or system HEK293.
Experiment [4] is described as follows: Inhibition of recombinant full length Aedes aegypti AChE1 expressed in baculovirus-infected Sf9 insect cells using acetylthiocholine iodide as substrate measured over 60 secs by Ellman's method. Put shortly: (§1)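 Secreted, non-purified recombinant enzyme in growth medium, tested as enzyme source. Ellman assay at 30 °C in 0.1 M phosphate buffer pH 7.4 with 0.2 mM DTNB and 1 mM acetylthiocholine iodide; A412 followed over 60 s. Compound (100 mM DMSO stock) tested at eight concentrations, maximum 1 mM. Activity set relative to eight uninhibited controls per plate; IC50 from three-parameter variable-slope fit; 2-3 independent replicates.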

A short description of experiment [5]: Selectivity ratio of IC50 for recombinant human AChE expressed in HEK293F cells to IC50 for recombinant full length Anopheles gambiae AChE1 expressed in baculovirus-infected Sf9 insect cells. The essentials: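 Ratio of the hAChE IC50 divided by the higher of the AgAChE1 or AaAChE1 IC50. Each IC50 came from an Ellman assay (1 mM acetylthiocholine, 0.2 mM DTNB, pH 7.4, 30 °C) with eight concentrations up to 1 mM, using 2-3 replicates.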

Experiment [6] relates to Acetylcholinesterase (Anopheles gambiae), Q869C3 [G122S]. The experiment in a line: Inhibition of recombinant full length Anopheles gambiae AChE1 G122S mutant expressed in baculovirus-infected Sf9 insect cells up to 1 mM using acetylthiocholine iodide as substrate measured over 60 secs by Ellman's method. The essentials: as §1
Experiment [7] deals with Anopheles gambiae. The experiment in a line: Insecticidal activity against 3rd instar larvae of Anopheles gambiae Kisumu assessed as mortality at 50 uM administered via de-chlorinated tap water after 48 hrs. The experiment is classed as functional.
The test system of experiment [8] is Aedes aegypti. Kind of experiment: Insecticidal activity against five days old adult Aedes aegypti Mombasa assessed as mortality at 100 mM applied topically on upper part of pronotum after 48 hrs (reference value: 7 to 8%). The format is functional. The settings on record: topical.
The test system of experiment [9] is Anopheles gambiae. The experiment in a line: Insecticidal activity against five days old adult Anopheles gambiae Kisumu assessed as mortality at 1 nmol applied topically on upper part of pronotum after 24 hrs. The experiment is classed as functional.
The test system of experiment [10] is Anopheles gambiae. Kind of experiment: Insecticidal activity against 3rd instar larvae of Anopheles gambiae Kisumu assessed as mortality at 500 uM administered via de-chlorinated tap water after 24 hrs. The format is functional. The essentials: (§2)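 Kenyan strains were reared at 27-28 °C, about 80% humidity, 12/12 h light. Per compound and concentration, 25 third-instar larvae were placed in 100 ml de-chlorinated water containing the compound and kept under insectary conditions. The negative control was plain water; the positive control was propoxur at 25 µM. Mortality was scored at 24 h; 75 treated and 50 control larvae in total.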

Experiment [11] concerns Anopheles gambiae. Kind of experiment: Insecticidal activity against five days old adult Anopheles gambiae Kisumu assessed as mortality at 0.2 nmol applied topically on upper part of pronotum after 24 hrs. The experiment is classed as functional.
Experiment [12] concerns Anopheles gambiae. Kind of experiment: Insecticidal activity against 3rd instar larvae of Anopheles gambiae Kisumu assessed as mortality at 50 uM administered via de-chlorinated tap water after 24 hrs. The format is functional. The essentials: as §2
Experiment [13] relates to Aedes aegypti. Kind of experiment: Insecticidal activity against five days old adult Aedes aegypti Mombasa assessed as mortality at 0.2 nmol applied topically on upper part of pronotum after 24 hrs. The format is functional.
For experiment [14], the system named is Anopheles gambiae. The experiment in a line: Insecticidal activity against five days old adult Anopheles gambiae Kisumu assessed as mortality at 100 mM applied topically on upper part of pronotum after 48 hrs (reference value: 15 to 24%). The settings on record: topical. The format is functional.
The subject of experiment [15] is Anopheles gambiae. Kind of experiment: Insecticidal activity against five days old adult Anopheles gambiae Kisumu assessed as mortality at 10 nmol applied topically on upper part of pronotum after 24 hrs. The format is functional.
Experiment [16] relates to Aedes aegypti. Kind of experiment: Insecticidal activity against five days old adult Aedes aegypti Mombasa assessed as mortality at 2 mM applied topically on upper part of pronotum after 48 hrs (reference value: 3 to 12%). The experiment is classed as functional. The settings on record: topical.
Experiment [17] relates to Aedes aegypti. Kind of experiment: Insecticidal activity against 3rd instar larvae of Aedes aegypti Mombasa assessed as mortality at 500 uM administered via de-chlorinated tap water after 24 hrs. The experiment is classed as functional. Put shortly:
as §2

Experiment [18] relates to Aedes aegypti. The experiment in a line: Insecticidal activity against 3rd instar larvae of Aedes aegypti Mombasa assessed as mortality at 50 uM administered via de-chlorinated tap water after 24 hrs. The format is functional. Put shortly: as §2
The subject of experiment [19] is Anopheles gambiae. The experiment in a line: Insecticidal activity against five days old adult Anopheles gambiae Kisumu assessed as mortality at 10 mM applied topically on upper part of pronotum after 24 hrs (reference value: 8 to 16%). Particulars: topical. The format is functional.
The test system of experiment [20] is Anopheles gambiae. Kind of experiment: Insecticidal activity against five days old adult Anopheles gambiae Kisumu assessed as mortality at 2 mM applied topically on upper part of pronotum after 48 hrs (reference value: 13 to 38%). The format is functional. Particulars: topical.
Experiment [21] concerns Aedes aegypti. Kind of experiment: Insecticidal activity against 3rd instar larvae of Aedes aegypti Mombasa assessed as mortality at 500 uM administered via de-chlorinated tap water after 48 hrs (reference value: 0 to 2%). The experiment is classed as functional.
For experiment [22], the system named is Anopheles gambiae. Kind of experiment: Insecticidal activity against five days old adult Anopheles gambiae Kisumu assessed as mortality at 2 mM applied topically on upper part of pronotum after 24 hrs (reference value: 3 to 17%). The experiment is classed as functional. Particulars: topical.
For experiment [23], the system named is Aedes aegypti. The experiment in a line: Insecticidal activity against five days old adult Aedes aegypti Mombasa assessed as mortality at 10 nmol applied topically on upper part of pronotum after 24 hrs. The experiment is classed as functional.
Experiment [24] has as its system Aedes aegypti. Kind of experiment: Insecticidal activity against five days old adult Aedes aegypti Mombasa assessed as mortality at 1 nmol applied topically on upper part of pronotum after 24 hrs. The format is functional.
The subject of experiment [25] is Anopheles gambiae. The experiment in a line: Insecticidal activity against 3rd instar larvae of Anopheles gambiae Kisumu assessed as mortality at 500 uM administered via de-chlorinated tap water after 48 hrs. The format is functional.
Experiment [26] has as its system Anopheles gambiae. Kind of experiment: Insecticidal activity against five days old adult Anopheles gambiae Kisumu assessed as mortality at 100 mM applied topically on upper part of pronotum after 24 hrs (reference value: 9 to 10%). Particulars: topical. The format is functional.
Experiment [27] concerns Aedes aegypti. Kind of experiment: Insecticidal activity against 3rd instar larvae of Aedes aegypti Mombasa assessed as mortality at 50 uM administered via de-chlorinated tap water after 48 hrs (reference value: 0 to 4%). The experiment is classed as functional.
The test system of experiment [28] is Anopheles gambiae. Kind of experiment: Insecticidal activity against five days old adult Anopheles gambiae Kisumu assessed as mortality at 10 mM applied topically on upper part of pronotum after 48 hrs (reference value: 14 to 22%). The experiment is classed as functional. Particulars: topical.
For experiment [29], the system named is Aedes aegypti. The experiment in a line: Insecticidal activity against five days old adult Aedes aegypti Mombasa assessed as mortality at 2 mM applied topically on upper part of pronotum after 24 hrs (reference value: 2 to 10%). Particulars: topical. The format is functional.
The subject of experiment [30] is Aedes aegypti. The experiment in a line: Insecticidal activity against five days old adult Aedes aegypti Mombasa assessed as mortality at 10 mM applied topically on upper part of pronotum after 24 hrs (reference value: 3 to 15%). The format is functional. Particulars: topical.
Experiment [31] has as its system Aedes aegypti. The experiment in a line: Insecticidal activity against five days old adult Aedes aegypti Mombasa assessed as mortality at 100 mM applied topically on upper part of pronotum after 24 hrs (reference value: 3%). The format is functional. The settings on record: topical.
The test system of experiment [32] is Aedes aegypti. Kind of experiment: Insecticidal activity against five days old adult Aedes aegypti Mombasa assessed as mortality at 10 mM applied topically on upper part of pronotum after 48 hrs (reference value: 3 to 15%). The format is functional. Particulars: topical.

Active and inactive are the calls of the source. The calls are words filed in the database; no cut-off is given here.

The term IC50 denotes the concentration needed to halve the response being measured. Broadly, the mortality is the percentage killed.

As for `COc1ccccc1NC(=S)NCCN1CCCCC1`, the IC50 in experiment [1] was 66 µM; in [2], 29 µM; in experiment [3] it was 32 µM; in experiment [4] it was 22 µM. Further, the Ratio IC50 in [5] turned out to be 1.
For the compound `COc1ccccc1N=C(S)NCCN1CCOCC1`, the inhibition entry in experiment [6] was “inactive”. Moreover, the IC50 in experiment [2], in experiment [3] and in experiment [4] was over 200 µM in each case.
As to `COc1ccc(NC(=S)NCCN(C)C)cc1`, the mortality at 50 µM stood at 5% in [7], 4% in experiment [12], 4% in experiment [18] and 5% in experiment [27]. Besides, the mortality at 100000 µM in [8] stood at 17%; in [14] it was 67%; in experiment [26], 59%; in [31] it was 12%. Besides, the mortality in experiment [9] is 32%; in experiment [11] it was 0%; in experiment [13], 1%; in [15] it was 55%; in experiment [23], 12%; in experiment [24], 0%. In addition, the mortality at 500 µM in [10] was 3%; in experiment [17] it was 1%; in experiment [21] it was 3%; in experiment [25], 16%. Besides, the mortality at 2000 µM came out at 11% in experiment [16], 36% in [20], 17% in experiment [22] and 11% in experiment [29]. Also, the mortality at 10000 µM in experiment [19] turned out to be 43%; in [28] it was 50%; in experiment [30], 12%; in experiment [32], 21%. Moreover, the IC50 in experiment [1], in experiment [2], in [3] and in [4] was over 200 µM each time.
With `CN(C)CCN=C(S)Nc1cccc(Cl)c1`, the IC50 in experiment [1] is over 200 µM; in experiment [2] it was 96 µM; in [3], 140 µM; in experiment [4], 83 µM. Further, the Ratio IC50 in [5] worked out at 1.
Regarding `COc1ccc(NC(=S)NCCN2CCCCC2)cc1`, the half-inhibitory concentration (IC50) worked out at 94 µM in experiment [1], 29 µM in experiment [2], 120 µM in experiment [3] and 28 µM in experiment [4]. Also, the Ratio IC50 in experiment [5] came to 4.
For `S=C(NCCN1CCCCC1)Nc1cccc(Cl)c1`, in that order: 22 µM, 140 µM, 190 µM, 120 µM and 1.
With `NS(=O)(=O)c1ccc(NC(=S)NCCN2CCOCC2)cc1`, the inhibition entry in experiment [6] is “inactive”. Besides, the IC50 in [2], in experiment [3] and in experiment [4] was over 200 µM each time.
`CN(C)CCN=C(S)Nc1ccccc1Cl`: in [5], the Ratio IC50 is over 12.
`CN(C)CC/N=C(/S)Nc1ccc(S(N)(=O)=O)cc1`: the inhibition entry in experiment [6] is “inactive”. Besides, the IC50 in experiment [2] is 74 µM; in experiment [3] it was over 200 µM; in experiment [4], 56 µM. Moreover, the Ratio IC50 in experiment [5] is over 2.7.
Regarding `COc1ccc(NC(S)=NCCN2CCOCC2)cc1`, the IC50 in experiment [1] is over 200 µM; in experiment [2] it was 11 µM; in [3], over 200 µM. The Ratio IC50 in experiment [5] was over 18.
